Data reported in ChEMBL document CHEMBL1123979, “Structure-activity analysis of a class of orally active hydroxamic acid inhibitors of leukotriene biosynthesis” (J Med Chem, 1988).

Experiments:
[1] = molecular target: T1, Polyunsaturated fatty acid 5-lipoxygenase (Rattus norvegicus, UniProt P12527); assay: In vitro inhibition of 5-lipoxygenase from RBL-1 cells; assay type: cell-based
T1 sequence (P12527 whole entry): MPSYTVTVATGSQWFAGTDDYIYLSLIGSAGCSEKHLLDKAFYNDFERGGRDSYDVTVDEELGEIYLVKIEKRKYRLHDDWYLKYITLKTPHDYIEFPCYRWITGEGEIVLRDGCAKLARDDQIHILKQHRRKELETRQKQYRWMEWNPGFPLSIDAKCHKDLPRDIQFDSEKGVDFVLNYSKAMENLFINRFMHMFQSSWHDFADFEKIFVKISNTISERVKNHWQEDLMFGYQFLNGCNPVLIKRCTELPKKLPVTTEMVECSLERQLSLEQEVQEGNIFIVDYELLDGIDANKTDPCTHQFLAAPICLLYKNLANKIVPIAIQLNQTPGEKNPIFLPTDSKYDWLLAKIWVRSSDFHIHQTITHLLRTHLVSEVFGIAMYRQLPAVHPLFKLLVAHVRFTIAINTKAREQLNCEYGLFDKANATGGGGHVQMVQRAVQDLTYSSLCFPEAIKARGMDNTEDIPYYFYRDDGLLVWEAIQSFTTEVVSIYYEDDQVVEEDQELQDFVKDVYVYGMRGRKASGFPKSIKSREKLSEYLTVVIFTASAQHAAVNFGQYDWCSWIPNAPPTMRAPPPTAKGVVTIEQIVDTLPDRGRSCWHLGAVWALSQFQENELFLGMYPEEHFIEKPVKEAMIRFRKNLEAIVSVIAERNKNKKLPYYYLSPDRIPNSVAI
How it was run: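 Enzyme source is the 20000g supernatant of RBL-1 cells, assayed for 5-lipoxygenase inhibition. IC50 is reported in µM with a range in parentheses.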

[2] = In vivo Inhibition of biosynthesis of leukotriene in rat peritoneal anaphylaxis model; assay type: functional
How it was run: (§1)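 Test compounds are given orally to rats in the peritoneal anaphylaxis model, and leukotriene biosynthesis is measured in vivo. ED50 is expressed in µmol/kg, with the range in parentheses and the mg/kg equivalent.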

[3] = In vivo inhibition of biosynthesis of leukotriene in rat peritoneal anaphylaxis model; assay type: functional; how it was run: as §1
Rattus norvegicus = assay: Plasma concentration 1 hr after oral administration of a dose of 200 uM/kg; assay type: functional, organism-based
How it was run: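 Rats are dosed orally at 200 µmol/kg, and plasma drug concentration is measured 1 h later. Values are the average ± range of two determinations, and the stated detection limit is 2.0 µM.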

[4] = In vivo inhibition of biosynthesis of leukotriene in rat peritoneal anaphylaxis model at 200 umol/kg; assay type: functional
How it was run: (§2)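 Rats receive a single oral dose of 200 µmol/kg, and in vivo activity is measured 1 h after dosing in the peritoneal anaphylaxis model. The result is given as % inhibition of leukotriene biosynthesis or flagged as not significant.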

[5] = In vivo inhibition of biosynthesis of leukotriene in rat peritoneal anaphylaxis model at 200 uM/Kg; assay type: functional; how it was run: as §2
[6] = In vivo inhibition of biosynthesis of leukotriene in rat peritoneal anaphylaxis model; non significant at 200 umol/kg; assay type: functional; how it was run: as §2
[7] = In vivo inhibition of biosynthesis of leukotriene in rat peritoneal anaphylaxis model at 200 uMKg; assay type: functional; how it was run: as §2
[8] = In vivo inhibition of biosynthesis of leukotriene in rat peritoneal anaphylaxis model at 200 mg/Kg; assay type: functional
[9] = Rattus norvegicus, read-out: ED50

CC(=O)N(O)C(C)c1ccc(OC(C)c2ccccc2)cc1 (stereo not given)
IC50 [1]: 500 nM | ED50 [2, 9]: 28 mg/kg | ED50 [3, 9]: 92 µmol/kg | Concentration (Rattus norvegicus): 106 µM

CC(C)C(=O)N(O)C(C)c1ccc(OCc2ccccc2)cc1 (stereo not given)
IC50 [1]: 470 nM | inhibition in vivo at 200 µmol/kg [4]: < 40%

CC(=O)N(O)C(C)c1ccc(OCc2ccccc2)cc1 (stereo in doubt; 5) [listing 1 of 2 here]
ED50 [2]: 8 mg/kg | ED50 [3]: 28 µM/kg

CCCCOc1ccc(C(C)N(O)C(=O)c2ccccc2)cc1 (stereo not given)
IC50 [1]: 1300 nM | inhibition in vivo at 200 µmol/kg [4]: < 40%

CC(=O)N(O)C(C)c1ccc(OC2c3ccccc3-c3ccccc32)cc1 (stereo not given)
IC50 [1]: 4900 nM | Inhibition [5]: <40%

CC(=O)N(O)C(C)c1ccc(OCc2ccncc2)cc1 (stereo not given)
IC50 [1]: 2600 nM | ED50 [2, 9]: 9 mg/kg | ED50 [3, 9]: 32 µmol/kg | Concentration (Rattus norvegicus): 152 µM

CCCCOc1ccc(CCC(C)N(O)C(C)=O)cc1 (stereo not given)
IC50 [1]: 360 nM | ED50 [2, 9]: 35 mg/kg | ED50 [3, 9]: 120 µmol/kg

CCCCOc1ccc(C(C)(C)N(O)C(C)=O)cc1
IC50 [1]: 650 nM | inhibition in vivo at 200 µmol/kg [4]: < 40%

CC(=O)N(O)C(C)c1ccc(/C=C/c2ccccc2)cc1 (stereo not given)
IC50 [1]: 290 nM

CCCCOc1ccc(C(C(C)C)N(O)C(C)=O)cc1 (stereo not given)
IC50 [1]: 880 nM | Concentration (Rattus norvegicus): < 2 µM

CC(c1ccc(OCc2ccccc2)cc1)N(O)C=O (stereo not given)
IC50 [1]: 940 nM | inhibition in vivo at 200 µmol/kg [6]: < 40% | Concentration (Rattus norvegicus): 2.3 µM

CCCCOc1ccc(OCCN(O)C(C)=O)cc1
IC50 [1]: 750 nM | ED50 [2, 9]: 22 mg/kg | ED50 [3, 9]: 84 µmol/kg

CCCCOc1cccc(C(C)N(O)C(C)=O)c1 (stereo not given)
IC50 [1]: 390 nM

CCCCOc1ccc(CN(O)C(C)=O)cc1
IC50 [1]: 1100 nM

CCCCOc1ccc(C(C)N(O)C=O)cc1 (stereo not given)
IC50 [1]: 1900 nM | inhibition in vivo at 200 µmol/kg [4]: < 40%

CC(=O)N(O)C(C)c1ccc(C(C)Oc2ccccc2)cc1 (stereo not given)
IC50 [1]: 460 nM | Inhibition [5]: 47%

CCCCOc1ccc(CCN(O)C(C)=O)cc1
IC50 [1]: 380 nM | inhibition in vivo at 200 µmol/kg [4]: < 40%

CC(=O)N(O)C(C)c1ccc(OCCc2ccccc2)cc1 (stereo not given)
IC50 [1]: 410 nM | ED50 [2, 9]: 15 mg/kg | ED50 [3, 9]: 49 µmol/kg

CC(=O)N(O)C(c1ccc(OCc2ccccc2)cc1)C(C)C (stereo not given)
IC50 [1]: 780 nM | inhibition in vivo at 200 µmol/kg [4]: < 40%

CCCCOc1ccc(CC(C)N(O)C(C)=O)cc1 (stereo not given)
IC50 [1]: 540 nM | Inhibition [7]: 74%

CC(=O)N(O)C(C)c1ccc(OCc2ccccc2)cc1 (stereo in doubt; 5) [listing 2 of 2 here]
Concentration (Rattus norvegicus): 70 µM

CC(=O)N(O)C(C)c1ccc(OC(c2ccccc2)C(C)C)cc1 (stereo not given)
IC50 [1]: 610 nM | Inhibition [5]: <40% | Concentration (Rattus norvegicus): 10.7 µM

CC(=O)N(O)C(C)c1ccc(OCc2c(C)cc(C)cc2C)cc1 (stereo not given)
IC50 [1]: 620 nM | Inhibition [5]: <40%

CC(=O)N(O)C(C)c1ccccc1OCc1ccccc1 (stereo not given)
IC50 [1]: 760 nM | inhibition in vivo at 200 mg/kg [8]: < 40%

CCCCOc1ccc(CCCN(O)C(C)=O)cc1
IC50 [1]: 320 nM

CCCCOc1ccc(C(CC)N(O)C(C)=O)cc1 (stereo not given)
IC50 [1]: 740 nM | ED50 [2, 9]: 50 mg/kg | ED50 [3, 9]: 188 µmol/kg

CC(=O)N(O)C(C)c1ccc(SCc2ccccc2)cc1 (stereo not given)
IC50 [1]: 190 nM

CCCCOc1ccc(C(CCCC)N(O)C(C)=O)cc1 (stereo not given)
IC50 [1]: 570 nM | inhibition in vivo at 200 µmol/kg [4]: < 40%

CC(c1ccc(OCc2ccccc2)cc1)N(O)C(=O)c1ccccc1 (stereo not given)
IC50 [1]: 690 nM | inhibition in vivo at 200 µmol/kg [4]: < 40% | Concentration (Rattus norvegicus): < 2 µM

CC(=O)N(O)C(C)c1ccc(Oc2ccccc2)cc1 (stereo not given)
IC50 [1]: 370 nM | ED50 [2, 9]: 12 mg/kg | ED50 [3, 9]: 47 µmol/kg | Concentration (Rattus norvegicus): 52 µM

CC(=O)N(O)Cc1ccc(OCc2ccccc2)cc1
IC50 [1]: 460 nM | Concentration (Rattus norvegicus): 2.1 µM

CC(=O)N(O)C(C)c1ccc(OCc2ccccc2)cc1 (stereo in doubt; 7)
IC50 [1]: 370 nM

CC(=O)N(O)C(C)c1cccc(OCc2ccccc2)c1 (stereo not given)
IC50 [1]: 330 nM | ED50 [2, 9]: 19 mg/kg | ED50 [3, 9]: 68 µmol/kg

CC(=O)N(O)C(C)c1ccc(OCc2ccc3ccccc3n2)cc1 (stereo not given)
IC50 [1]: 400 nM | ED50 [2, 9]: 17 mg/kg | ED50 [3, 9]: 51 µmol/kg

CCCCOc1ccc(C(C)N(O)C(C)=O)cc1 (stereo not given)
IC50 [1]: 790 nM | ED50 [2, 9]: 17 mg/kg | ED50 [3, 9]: 68 µmol/kg | Concentration (Rattus norvegicus): 65.7 µM
